# Laboratory results as given in ChEMBL document CHEMBL3046278, “Design, synthesis and antifungal/insecticidal evaluation of novel cinnamide derivatives” (2011).
# System: Bursaphelenchus xylophilus
# Assay: Nematicidal activity against Bursaphelenchus xylophilus assessed as mortality after 24 hr
# Type: functional
# Details: read-out: LD50 (the source's name)
row,Structure (SMILES),LC50
1,CN(/C=C\c1ccccc1)C(=O)/C=C/c1ccccc1 [LANSIUMAMIDE B],8.38 µg/mL
2,Cc1ccc(/C(=C/C(=O)NCCc2ccccc2)c2ccnc(Cl)c2)cc1C,430 µg/mL
3,CCc1ccc(/C(=C/C(=O)NCCc2ccccc2)c2ccnc(Cl)c2)cc1,301 µg/mL
4,COc1ccc(CCNC(=O)/C=C(/c2ccc(C)cc2)c2ccnc(Cl)c2)cc1OC,305 µg/mL

# System: Rhizoctonia solani
# Assay: Antifungal activity against Rhizoctonia solani assessed as inhibition of mycelium growth at 50 ug/ml relative to control
# Type: functional
# Details: not given
# In short: (§1)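 Mycelial growth inhibition on mycelial disks, compared with untreated control, using colony diameters: (control − treatment)/(control − disk diameter) × 100. Run twice, four replicates each.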
row,Structure (SMILES),inhibition at 50 µg/mL
1,COc1ccc(CCNC(=O)/C=C(\c2ccnc(Cl)c2)c2ccc(C)c(C)c2)cc1OC,23.8%
2,CC(C)(C)c1ccc(/C(=C/C(=O)NCCc2ccc(O)cc2)c2ccnc(Cl)c2)cc1,9.03%
3,COC(=O)Nc1nc2ccccc2[nH]1 [CARBENDAZIM],100%
4,COc1ccc(/C(=C/C(=O)NCCc2ccccc2)c2ccnc(Cl)c2)cc1,13.6%
5,Cc1ccc(/C(=C/C(=O)NCCc2ccccc2)c2ccnc(Cl)c2)cc1,93.9%
6,Cc1ccc(/C(=C/C(=O)NCCc2ccccc2)c2ccnc(Cl)c2)cc1C,76.8%
7,CCc1ccc(/C(=C/C(=O)NCCc2ccccc2)c2ccnc(Cl)c2)cc1,22.4%
8,COc1ccc(CCNC(=O)/C=C(\c2ccncc2)c2ccc(C)c(C)c2)cc1OC,5.81%
9,Cc1ccc(/C(=C/C(=O)NCCc2ccc(O)cc2)c2ccncc2)cc1,10.3%
10,COc1ccc(CCNC(=O)/C=C(\c2ccnc(Cl)c2)c2ccc(C)cc2C)cc1OC,35.5%
11,COc1ccc(CCNC(=O)/C=C(/c2ccc(C)cc2)c2ccnc(Cl)c2)cc1OC,82.6%

# System: Bursaphelenchus xylophilus
# Assay: Nematicidal activity against Bursaphelenchus xylophilus assessed as mortality at 200 mg/L after 72 hr relative to control
# Type: functional
# Details: not given
# In short: (§2)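 Compounds dissolved in acetone and diluted with distilled water to a 200 mg L-1 working solution. Distilled water served as blank, triplicate. Mortality counted at 24, 48 and 72 h, then corrected against the negative control with Abbott's formula.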
row,Structure (SMILES),Activity
1,COc1ccc(CCNC(=O)/C=C(\c2ccnc(Cl)c2)c2ccc(C)c(C)c2)cc1OC,21.64%
2,CC(C)(C)c1ccc(/C(=C/C(=O)NCCc2ccc(O)cc2)c2ccnc(Cl)c2)cc1,31.44%
3,COc1ccc(/C(=C/C(=O)NCCc2ccccc2)c2ccnc(Cl)c2)cc1,42.01%
4,CN(/C=C\c1ccccc1)C(=O)/C=C/c1ccccc1 [LANSIUMAMIDE B],100%
5,Cc1ccc(/C(=C/C(=O)NCCc2ccccc2)c2ccnc(Cl)c2)cc1,35.35%
6,Cc1ccc(/C(=C/C(=O)NCCc2ccccc2)c2ccnc(Cl)c2)cc1C,45.15%
7,CCc1ccc(/C(=C/C(=O)NCCc2ccccc2)c2ccnc(Cl)c2)cc1,67.87%
8,COc1ccc(CCNC(=O)/C=C(\c2ccncc2)c2ccc(C)c(C)c2)cc1OC,19.29%
9,Cc1ccc(/C(=C/C(=O)NCCc2ccc(O)cc2)c2ccncc2)cc1,19.29%
10,COc1ccc(CCNC(=O)/C=C(\c2ccnc(Cl)c2)c2ccc(C)cc2C)cc1OC,38.09%
11,COc1ccc(CCNC(=O)/C=C(/c2ccc(C)cc2)c2ccnc(Cl)c2)cc1OC,43.97%

# System: Bursaphelenchus xylophilus
# Assay: Nematicidal activity against Bursaphelenchus xylophilus assessed as mortality at 200 mg/L after 48 hr relative to control
# Type: functional
# Details: not given
# In short: as §2
row,Structure (SMILES),Activity
1,COc1ccc(CCNC(=O)/C=C(\c2ccnc(Cl)c2)c2ccc(C)c(C)c2)cc1OC,17.81%
2,CC(C)(C)c1ccc(/C(=C/C(=O)NCCc2ccc(O)cc2)c2ccnc(Cl)c2)cc1,27.76%
3,COc1ccc(/C(=C/C(=O)NCCc2ccccc2)c2ccnc(Cl)c2)cc1,38.82%
4,CN(/C=C\c1ccccc1)C(=O)/C=C/c1ccccc1 [LANSIUMAMIDE B],100%
5,Cc1ccc(/C(=C/C(=O)NCCc2ccccc2)c2ccnc(Cl)c2)cc1,28.13%
6,Cc1ccc(/C(=C/C(=O)NCCc2ccccc2)c2ccnc(Cl)c2)cc1C,21.49%
7,CCc1ccc(/C(=C/C(=O)NCCc2ccccc2)c2ccnc(Cl)c2)cc1,26.29%
8,COc1ccc(CCNC(=O)/C=C(\c2ccncc2)c2ccc(C)c(C)c2)cc1OC,16.33%
9,Cc1ccc(/C(=C/C(=O)NCCc2ccc(O)cc2)c2ccncc2)cc1,16.7%
10,COc1ccc(CCNC(=O)/C=C(\c2ccnc(Cl)c2)c2ccc(C)cc2C)cc1OC,34.02%
11,COc1ccc(CCNC(=O)/C=C(/c2ccc(C)cc2)c2ccnc(Cl)c2)cc1OC,38.45%

# System: Colletotrichum lindemuthianum
# Assay: Antifungal activity against Colletotrichum lindemuthianum assessed as inhibition of mycelium growth at 50 ug/ml relative to control
# Type: functional
# Details: not given
# In short: as §1
row,Structure (SMILES),inhibition at 50 µg/mL
1,COc1ccc(CCNC(=O)/C=C(\c2ccnc(Cl)c2)c2ccc(C)c(C)c2)cc1OC,23.9%
2,CC(C)(C)c1ccc(/C(=C/C(=O)NCCc2ccc(O)cc2)c2ccnc(Cl)c2)cc1,39.5%
3,COC(=O)Nc1nc2ccccc2[nH]1 [CARBENDAZIM],82.1%
4,COc1ccc(/C(=C/C(=O)NCCc2ccccc2)c2ccnc(Cl)c2)cc1,43.3%
5,Cc1ccc(/C(=C/C(=O)NCCc2ccccc2)c2ccnc(Cl)c2)cc1,59.7%
6,Cc1ccc(/C(=C/C(=O)NCCc2ccccc2)c2ccnc(Cl)c2)cc1C,56%
7,CCc1ccc(/C(=C/C(=O)NCCc2ccccc2)c2ccnc(Cl)c2)cc1,34.3%
8,COc1ccc(CCNC(=O)/C=C(\c2ccncc2)c2ccc(C)c(C)c2)cc1OC,28.4%
9,Cc1ccc(/C(=C/C(=O)NCCc2ccc(O)cc2)c2ccncc2)cc1,28.4%
10,COc1ccc(CCNC(=O)/C=C(\c2ccnc(Cl)c2)c2ccc(C)cc2C)cc1OC,42.5%
11,COc1ccc(CCNC(=O)/C=C(/c2ccc(C)cc2)c2ccnc(Cl)c2)cc1OC,55.2%

# System: Botrytis cinerea
# Assay: Antifungal activity against Botryotinia fuckeliana assessed as inhibition of mycelium growth at 50 ug/ml relative to control
# Type: functional
# Details: not given
# In short: as §1
row,Structure (SMILES),inhibition at 50 µg/mL
1,COc1ccc(CCNC(=O)/C=C(\c2ccnc(Cl)c2)c2ccc(C)c(C)c2)cc1OC,33%
2,CC(C)(C)c1ccc(/C(=C/C(=O)NCCc2ccc(O)cc2)c2ccnc(Cl)c2)cc1,50%
3,COC(=O)Nc1nc2ccccc2[nH]1 [CARBENDAZIM],38%
4,COc1ccc(/C(=C/C(=O)NCCc2ccccc2)c2ccnc(Cl)c2)cc1,55%
5,Cc1ccc(/C(=C/C(=O)NCCc2ccccc2)c2ccnc(Cl)c2)cc1,44%
6,Cc1ccc(/C(=C/C(=O)NCCc2ccccc2)c2ccnc(Cl)c2)cc1C,67%
7,CCc1ccc(/C(=C/C(=O)NCCc2ccccc2)c2ccnc(Cl)c2)cc1,50%
8,COc1ccc(CCNC(=O)/C=C(\c2ccncc2)c2ccc(C)c(C)c2)cc1OC,52%
9,Cc1ccc(/C(=C/C(=O)NCCc2ccc(O)cc2)c2ccncc2)cc1,47%
10,COc1ccc(CCNC(=O)/C=C(\c2ccnc(Cl)c2)c2ccc(C)cc2C)cc1OC,40%
11,COc1ccc(CCNC(=O)/C=C(/c2ccc(C)cc2)c2ccnc(Cl)c2)cc1OC,59%

# System: Bursaphelenchus xylophilus
# Assay: Nematicidal activity against Bursaphelenchus xylophilus assessed as mortality at 200 mg/L after 24 hr relative to control
# Type: functional
# Details: not given
# In short: as §2
row,Structure (SMILES),Activity
1,COc1ccc(CCNC(=O)/C=C(\c2ccnc(Cl)c2)c2ccc(C)c(C)c2)cc1OC,8.63%
2,CC(C)(C)c1ccc(/C(=C/C(=O)NCCc2ccc(O)cc2)c2ccnc(Cl)c2)cc1,21.17%
3,COc1ccc(/C(=C/C(=O)NCCc2ccccc2)c2ccnc(Cl)c2)cc1,13.65%
4,CN(/C=C\c1ccccc1)C(=O)/C=C/c1ccccc1 [LANSIUMAMIDE B],100%
5,Cc1ccc(/C(=C/C(=O)NCCc2ccccc2)c2ccnc(Cl)c2)cc1,15.8%
6,Cc1ccc(/C(=C/C(=O)NCCc2ccccc2)c2ccnc(Cl)c2)cc1C,14.73%
7,CCc1ccc(/C(=C/C(=O)NCCc2ccccc2)c2ccnc(Cl)c2)cc1,17.95%
8,COc1ccc(CCNC(=O)/C=C(\c2ccncc2)c2ccc(C)c(C)c2)cc1OC,13.65%
9,Cc1ccc(/C(=C/C(=O)NCCc2ccc(O)cc2)c2ccncc2)cc1,8.27%
10,COc1ccc(CCNC(=O)/C=C(\c2ccnc(Cl)c2)c2ccc(C)cc2C)cc1OC,19.02%
11,COc1ccc(CCNC(=O)/C=C(/c2ccc(C)cc2)c2ccnc(Cl)c2)cc1OC,13.29%

# System: Sclerotinia sclerotiorum
# Assay: Antifungal activity against Sclerotinia sclerotiorum assessed as inhibition of mycelium growth at 50 ug/ml relative to control
# Type: functional
# Details: not given
# In short: as §1
row,Structure (SMILES),inhibition at 50 µg/mL
1,COc1ccc(CCNC(=O)/C=C(\c2ccnc(Cl)c2)c2ccc(C)c(C)c2)cc1OC,28%
2,CC(C)(C)c1ccc(/C(=C/C(=O)NCCc2ccc(O)cc2)c2ccnc(Cl)c2)cc1,29%
3,COC(=O)Nc1nc2ccccc2[nH]1 [CARBENDAZIM],100%
4,COc1ccc(/C(=C/C(=O)NCCc2ccccc2)c2ccnc(Cl)c2)cc1,42%
5,Cc1ccc(/C(=C/C(=O)NCCc2ccccc2)c2ccnc(Cl)c2)cc1,37%
6,Cc1ccc(/C(=C/C(=O)NCCc2ccccc2)c2ccnc(Cl)c2)cc1C,72%
7,CCc1ccc(/C(=C/C(=O)NCCc2ccccc2)c2ccnc(Cl)c2)cc1,44%
8,COc1ccc(CCNC(=O)/C=C(\c2ccncc2)c2ccc(C)c(C)c2)cc1OC,11%
9,Cc1ccc(/C(=C/C(=O)NCCc2ccc(O)cc2)c2ccncc2)cc1,5.3%
10,COc1ccc(CCNC(=O)/C=C(\c2ccnc(Cl)c2)c2ccc(C)cc2C)cc1OC,68%
11,COc1ccc(CCNC(=O)/C=C(/c2ccc(C)cc2)c2ccnc(Cl)c2)cc1OC,42%

# System: Bursaphelenchus xylophilus
# Assay: Nematicidal activity against Bursaphelenchus xylophilus assessed as mortality after 72 hr
# Type: functional
# Details: read-out: LD50 (the source's name)
row,Structure (SMILES),LC50
1,CN(/C=C\c1ccccc1)C(=O)/C=C/c1ccccc1 [LANSIUMAMIDE B],5.38 µg/mL
2,Cc1ccc(/C(=C/C(=O)NCCc2ccccc2)c2ccnc(Cl)c2)cc1C,252 µg/mL
3,CCc1ccc(/C(=C/C(=O)NCCc2ccccc2)c2ccnc(Cl)c2)cc1,114 µg/mL
4,COc1ccc(CCNC(=O)/C=C(/c2ccc(C)cc2)c2ccnc(Cl)c2)cc1OC,126 µg/mL

# System: Cytospora mali
# Assay: Antifungal activity against Valsa mali assessed as inhibition of mycelium growth at 50 ug/ml relative to control
# Type: functional
# Details: not given
# In short: as §1
row,Structure (SMILES),inhibition at 50 µg/mL
1,COc1ccc(CCNC(=O)/C=C(\c2ccnc(Cl)c2)c2ccc(C)c(C)c2)cc1OC,36%
2,CC(C)(C)c1ccc(/C(=C/C(=O)NCCc2ccc(O)cc2)c2ccnc(Cl)c2)cc1,-7.8%
3,COC(=O)Nc1nc2ccccc2[nH]1 [CARBENDAZIM],100%
4,COc1ccc(/C(=C/C(=O)NCCc2ccccc2)c2ccnc(Cl)c2)cc1,-6.3%
5,Cc1ccc(/C(=C/C(=O)NCCc2ccccc2)c2ccnc(Cl)c2)cc1,48%
6,Cc1ccc(/C(=C/C(=O)NCCc2ccccc2)c2ccnc(Cl)c2)cc1C,52%
7,CCc1ccc(/C(=C/C(=O)NCCc2ccccc2)c2ccnc(Cl)c2)cc1,20%
8,COc1ccc(CCNC(=O)/C=C(\c2ccncc2)c2ccc(C)c(C)c2)cc1OC,68%
9,Cc1ccc(/C(=C/C(=O)NCCc2ccc(O)cc2)c2ccncc2)cc1,-2.3%
10,COc1ccc(CCNC(=O)/C=C(\c2ccnc(Cl)c2)c2ccc(C)cc2C)cc1OC,29%
11,COc1ccc(CCNC(=O)/C=C(/c2ccc(C)cc2)c2ccnc(Cl)c2)cc1OC,42%

# System: Bursaphelenchus xylophilus
# Assay: Nematicidal activity against Bursaphelenchus xylophilus assessed as mortality after 48 hr
# Type: functional
# Details: read-out: LD50 (the source's name)
row,Structure (SMILES),LC50
1,CN(/C=C\c1ccccc1)C(=O)/C=C/c1ccccc1 [LANSIUMAMIDE B],6.36 µg/mL
2,Cc1ccc(/C(=C/C(=O)NCCc2ccccc2)c2ccnc(Cl)c2)cc1C,315 µg/mL
3,CCc1ccc(/C(=C/C(=O)NCCc2ccccc2)c2ccnc(Cl)c2)cc1,174 µg/mL
4,COc1ccc(CCNC(=O)/C=C(/c2ccc(C)cc2)c2ccnc(Cl)c2)cc1OC,178 µg/mL

# System: Phytophthora nicotianae
# Assay: Antifungal activity against Phytophthora parasitica assessed as inhibition of mycelium growth at 50 ug/ml relative to control
# Type: functional
# Details: not given
# In short: as §1
row,Structure (SMILES),inhibition at 50 µg/mL
1,COc1ccc(CCNC(=O)/C=C(\c2ccnc(Cl)c2)c2ccc(C)c(C)c2)cc1OC,14.2%
2,CC(C)(C)c1ccc(/C(=C/C(=O)NCCc2ccc(O)cc2)c2ccnc(Cl)c2)cc1,-13.7%
3,COC(=O)Nc1nc2ccccc2[nH]1 [CARBENDAZIM],14.5%
4,COc1ccc(/C(=C/C(=O)NCCc2ccccc2)c2ccnc(Cl)c2)cc1,-2.42%
5,Cc1ccc(/C(=C/C(=O)NCCc2ccccc2)c2ccnc(Cl)c2)cc1,24.4%
6,Cc1ccc(/C(=C/C(=O)NCCc2ccccc2)c2ccnc(Cl)c2)cc1C,1.61%
7,CCc1ccc(/C(=C/C(=O)NCCc2ccccc2)c2ccnc(Cl)c2)cc1,26.8%
8,COc1ccc(CCNC(=O)/C=C(\c2ccncc2)c2ccc(C)c(C)c2)cc1OC,-14.5%
9,Cc1ccc(/C(=C/C(=O)NCCc2ccc(O)cc2)c2ccncc2)cc1,-17.7%
10,COc1ccc(CCNC(=O)/C=C(\c2ccnc(Cl)c2)c2ccc(C)cc2C)cc1OC,22.6%
11,COc1ccc(CCNC(=O)/C=C(/c2ccc(C)cc2)c2ccnc(Cl)c2)cc1OC,0%
